The record followed here is ChEMBL document CHEMBL2203205 (Eur J Med Chem, 2012).

Data set [1] deals with T1, Alpha-1A adrenergic receptor (Homo sapiens, UniProt P35348).
T1 sequence (P35348 whole entry): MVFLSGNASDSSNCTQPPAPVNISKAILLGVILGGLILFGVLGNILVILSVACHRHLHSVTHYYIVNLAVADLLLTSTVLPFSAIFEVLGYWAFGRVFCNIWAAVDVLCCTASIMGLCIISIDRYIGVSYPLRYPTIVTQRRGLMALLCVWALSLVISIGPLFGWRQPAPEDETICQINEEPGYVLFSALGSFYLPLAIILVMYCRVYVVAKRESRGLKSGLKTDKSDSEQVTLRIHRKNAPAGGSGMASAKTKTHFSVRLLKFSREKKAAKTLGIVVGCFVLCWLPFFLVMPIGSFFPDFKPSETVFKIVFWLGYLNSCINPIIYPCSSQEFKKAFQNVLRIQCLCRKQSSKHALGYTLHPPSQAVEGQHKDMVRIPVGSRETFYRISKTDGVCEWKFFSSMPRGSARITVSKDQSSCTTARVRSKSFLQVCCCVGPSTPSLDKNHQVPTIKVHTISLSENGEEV
Briefly: Inhibition of alpha1A adrenergic receptor. Put shortly: (§1)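 Radioligand competition binding, run first as a single-concentration broad screen at […], then as concentration-response for follow-up targets, with the reference compound tested in parallel. Specific binding is total minus binding in excess unlabelled ligand, expressed as % of control specific binding. IC50 and Hill coefficient come from non-linear Hill-equation regression of competition curves built from mean replicate values.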

For data set [2], the target named is Muscarinic acetylcholine receptor M3 (Homo sapiens, UniProt P20309). Briefly: Inhibition of muscarinic M3 receptor. Put shortly: as §1
Data set [3] has as its target T2, Alpha-2B adrenergic receptor (Homo sapiens, UniProt P18089).
T2 sequence (P18089 whole entry): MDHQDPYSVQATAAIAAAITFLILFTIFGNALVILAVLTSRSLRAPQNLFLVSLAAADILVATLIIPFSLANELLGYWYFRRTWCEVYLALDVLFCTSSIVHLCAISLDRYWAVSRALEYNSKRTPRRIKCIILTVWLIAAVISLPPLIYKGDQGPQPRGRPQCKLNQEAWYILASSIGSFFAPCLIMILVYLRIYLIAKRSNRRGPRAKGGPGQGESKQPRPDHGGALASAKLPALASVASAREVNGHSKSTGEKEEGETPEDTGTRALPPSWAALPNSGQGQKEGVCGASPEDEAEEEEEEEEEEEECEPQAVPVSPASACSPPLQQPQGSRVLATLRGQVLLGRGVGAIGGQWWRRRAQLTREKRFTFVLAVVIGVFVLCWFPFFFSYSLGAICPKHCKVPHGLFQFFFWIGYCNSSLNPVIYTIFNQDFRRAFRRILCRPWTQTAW
Briefly: Inhibition of alpha2B adrenergic receptor. In outline:
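Binding assay from a broad screen, with a reference compound tested concurrently. Specific binding was total minus nonspecific binding (excess unlabelled ligand). IC50 and Hill coefficient came from non-linear regression of competition curves using mean replicate values.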

A short description of data set [4]: AUC in Sprague-Dawley rat at 3 mg/kg, iv. Also on record: dose 3 mg/kg, route intravenous. The conditions noted are these: plasma. It counts as ADME, organism-based. Put shortly: (§2)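 Male Sprague-Dawley rats dosed intravenously (3 mg/kg) and orally (10 mg/kg). PK parameters came from non-compartmental analysis of plasma concentration vs time curves.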
A short description of data set [5]: Oral bioavailability in Sprague-Dawley rat at 10 mg/kg. In kind it is ADME, organism-based. The conditions noted are these: in vivo. In outline: as §2
Data set [6] can be described thus: Volume of distribution at steady state in Sprague-Dawley rat at 3 mg/kg, iv. In kind it is ADME, organism-based. Further details: dose 3 mg/kg, route intravenous. The conditions noted are these: in vivo, read-out: Vdss. In outline: as §2
Data set [7] has as its target Voltage-gated inwardly rectifying potassium channel KCNH2 (Homo sapiens, UniProt Q12809). Briefly: Inhibition of human recombinant ERG expressed in HEK293 cells after 5 to 10 mins by conventional whole-cell patch clamp assay. It counts as cell-based. Put shortly:
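Conventional whole-cell patch clamp on HEK-293 cells stably expressing hERG, cultured 1–7 days in DMEM/GlutaMax-1 + 10% FBS on collagen-coated dishes. Holding potential was −80 mV. Compound was superfused 5–10 min per concentration at rt (22–24 °C). Tail current amplitude was measured before and after superfusion. IC50 came from a logistic fit of the concentration-response.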

Data set [8] addresses T3, Alpha-1D adrenergic receptor (Homo sapiens, UniProt P25100).
T3 sequence (P25100 whole entry): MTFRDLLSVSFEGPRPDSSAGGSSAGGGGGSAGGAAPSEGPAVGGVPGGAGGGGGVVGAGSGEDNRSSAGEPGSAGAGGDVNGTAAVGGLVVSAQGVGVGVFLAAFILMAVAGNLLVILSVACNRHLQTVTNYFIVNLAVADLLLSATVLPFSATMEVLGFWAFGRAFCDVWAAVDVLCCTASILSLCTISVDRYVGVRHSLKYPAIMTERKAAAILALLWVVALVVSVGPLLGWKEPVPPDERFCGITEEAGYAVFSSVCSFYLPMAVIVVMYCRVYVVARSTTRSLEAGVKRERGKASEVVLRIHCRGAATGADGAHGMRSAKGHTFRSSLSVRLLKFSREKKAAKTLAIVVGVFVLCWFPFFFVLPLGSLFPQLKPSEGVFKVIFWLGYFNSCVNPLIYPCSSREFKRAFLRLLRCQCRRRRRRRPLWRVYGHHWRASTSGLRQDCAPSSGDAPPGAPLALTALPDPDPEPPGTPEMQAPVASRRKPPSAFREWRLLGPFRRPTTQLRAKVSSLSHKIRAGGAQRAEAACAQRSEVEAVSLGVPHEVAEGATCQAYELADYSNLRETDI
As to the kind of experiment: Inhibition of alpha1D adrenergic receptor. In outline:
as §1

Data set [9] can be described thus: Tmax in Sprague-Dawley rat at 10 mg/kg, po. It counts as ADME, organism-based. Also on record: dose 10 mg/kg, route oral. Conditions: in vivo. Put shortly: as §2
Data set [10] has as its target 5-hydroxytryptamine receptor 1B (Homo sapiens, UniProt P28222). Briefly: Inhibition of 5HT1B receptor. In outline:
as §1

Data set [11] deals with Cytochrome P450 2D6 (Homo sapiens, UniProt P10635). Briefly: Inhibition of human CYP2D6. It counts as ADME.
The subject of data set [12] is Rattus norvegicus. Briefly: Analgesic activity in rat L5 and L6 spinal nerve ligation model assessed as reversal of thermal hyperalgesia at 30 mg/kg, ip after 60 mins. It counts as functional. The conditions noted are these: route intraperitoneal.
For data set [13], the target named is T4, Muscarinic acetylcholine receptor M1 (Homo sapiens, UniProt P11229).
T4 sequence (P11229 whole entry): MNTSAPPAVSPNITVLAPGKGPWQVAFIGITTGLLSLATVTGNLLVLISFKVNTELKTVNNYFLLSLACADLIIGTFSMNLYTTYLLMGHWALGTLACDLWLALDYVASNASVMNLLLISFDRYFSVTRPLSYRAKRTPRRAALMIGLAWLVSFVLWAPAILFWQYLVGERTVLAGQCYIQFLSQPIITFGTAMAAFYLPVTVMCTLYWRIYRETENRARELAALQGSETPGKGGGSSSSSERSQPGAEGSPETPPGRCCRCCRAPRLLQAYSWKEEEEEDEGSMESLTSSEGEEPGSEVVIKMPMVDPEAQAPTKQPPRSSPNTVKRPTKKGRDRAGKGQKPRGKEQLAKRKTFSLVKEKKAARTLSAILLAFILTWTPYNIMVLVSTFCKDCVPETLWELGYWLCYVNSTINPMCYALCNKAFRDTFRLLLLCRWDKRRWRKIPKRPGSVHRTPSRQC
Briefly: Inhibition of muscarinic M1 receptor. Put shortly:
as §1

Chain of Muscarinic acetylcholine receptor M3 (P20309 whole entry): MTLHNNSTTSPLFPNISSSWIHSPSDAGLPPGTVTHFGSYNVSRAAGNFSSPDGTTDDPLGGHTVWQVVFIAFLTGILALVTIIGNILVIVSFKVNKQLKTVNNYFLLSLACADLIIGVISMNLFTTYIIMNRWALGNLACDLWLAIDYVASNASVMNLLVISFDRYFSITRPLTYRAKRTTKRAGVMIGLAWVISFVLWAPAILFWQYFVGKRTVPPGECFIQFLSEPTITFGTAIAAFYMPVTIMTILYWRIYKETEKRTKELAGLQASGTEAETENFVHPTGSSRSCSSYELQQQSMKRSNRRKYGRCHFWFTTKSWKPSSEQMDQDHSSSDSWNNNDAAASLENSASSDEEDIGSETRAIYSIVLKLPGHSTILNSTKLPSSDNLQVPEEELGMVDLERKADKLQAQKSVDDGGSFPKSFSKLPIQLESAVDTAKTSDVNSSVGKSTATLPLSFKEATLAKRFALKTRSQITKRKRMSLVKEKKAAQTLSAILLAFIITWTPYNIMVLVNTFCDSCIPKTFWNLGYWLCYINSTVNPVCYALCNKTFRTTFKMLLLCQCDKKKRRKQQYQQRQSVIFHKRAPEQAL
Chain of 5-hydroxytryptamine receptor 1B (P28222 whole entry): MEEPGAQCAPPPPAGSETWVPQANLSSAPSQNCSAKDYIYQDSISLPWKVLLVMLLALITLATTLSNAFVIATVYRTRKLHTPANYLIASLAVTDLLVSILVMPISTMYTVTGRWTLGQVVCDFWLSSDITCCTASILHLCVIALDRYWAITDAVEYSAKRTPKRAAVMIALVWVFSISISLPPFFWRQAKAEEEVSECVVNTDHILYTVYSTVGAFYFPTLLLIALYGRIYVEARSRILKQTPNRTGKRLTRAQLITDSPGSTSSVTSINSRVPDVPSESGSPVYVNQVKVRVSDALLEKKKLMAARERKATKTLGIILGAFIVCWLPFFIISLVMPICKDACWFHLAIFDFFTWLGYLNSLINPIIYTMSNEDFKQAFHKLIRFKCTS
Chain of Cytochrome P450 2D6 (P10635 whole entry): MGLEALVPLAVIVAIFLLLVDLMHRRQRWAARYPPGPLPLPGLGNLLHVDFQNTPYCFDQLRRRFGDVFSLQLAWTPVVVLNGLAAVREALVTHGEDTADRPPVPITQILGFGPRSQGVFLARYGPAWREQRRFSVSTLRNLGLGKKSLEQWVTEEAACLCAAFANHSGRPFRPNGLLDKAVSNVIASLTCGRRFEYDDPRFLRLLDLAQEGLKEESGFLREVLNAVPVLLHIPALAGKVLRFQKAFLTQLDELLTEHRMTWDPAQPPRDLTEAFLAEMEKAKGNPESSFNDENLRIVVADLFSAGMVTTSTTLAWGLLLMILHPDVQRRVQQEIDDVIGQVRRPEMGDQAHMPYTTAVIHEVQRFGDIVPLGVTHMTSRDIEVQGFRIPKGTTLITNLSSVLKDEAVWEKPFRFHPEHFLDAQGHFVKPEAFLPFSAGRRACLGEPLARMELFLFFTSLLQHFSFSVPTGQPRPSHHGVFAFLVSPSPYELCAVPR
Chain of Voltage-gated inwardly rectifying potassium channel KCNH2 (Q12809 whole entry, the tested form may be a part): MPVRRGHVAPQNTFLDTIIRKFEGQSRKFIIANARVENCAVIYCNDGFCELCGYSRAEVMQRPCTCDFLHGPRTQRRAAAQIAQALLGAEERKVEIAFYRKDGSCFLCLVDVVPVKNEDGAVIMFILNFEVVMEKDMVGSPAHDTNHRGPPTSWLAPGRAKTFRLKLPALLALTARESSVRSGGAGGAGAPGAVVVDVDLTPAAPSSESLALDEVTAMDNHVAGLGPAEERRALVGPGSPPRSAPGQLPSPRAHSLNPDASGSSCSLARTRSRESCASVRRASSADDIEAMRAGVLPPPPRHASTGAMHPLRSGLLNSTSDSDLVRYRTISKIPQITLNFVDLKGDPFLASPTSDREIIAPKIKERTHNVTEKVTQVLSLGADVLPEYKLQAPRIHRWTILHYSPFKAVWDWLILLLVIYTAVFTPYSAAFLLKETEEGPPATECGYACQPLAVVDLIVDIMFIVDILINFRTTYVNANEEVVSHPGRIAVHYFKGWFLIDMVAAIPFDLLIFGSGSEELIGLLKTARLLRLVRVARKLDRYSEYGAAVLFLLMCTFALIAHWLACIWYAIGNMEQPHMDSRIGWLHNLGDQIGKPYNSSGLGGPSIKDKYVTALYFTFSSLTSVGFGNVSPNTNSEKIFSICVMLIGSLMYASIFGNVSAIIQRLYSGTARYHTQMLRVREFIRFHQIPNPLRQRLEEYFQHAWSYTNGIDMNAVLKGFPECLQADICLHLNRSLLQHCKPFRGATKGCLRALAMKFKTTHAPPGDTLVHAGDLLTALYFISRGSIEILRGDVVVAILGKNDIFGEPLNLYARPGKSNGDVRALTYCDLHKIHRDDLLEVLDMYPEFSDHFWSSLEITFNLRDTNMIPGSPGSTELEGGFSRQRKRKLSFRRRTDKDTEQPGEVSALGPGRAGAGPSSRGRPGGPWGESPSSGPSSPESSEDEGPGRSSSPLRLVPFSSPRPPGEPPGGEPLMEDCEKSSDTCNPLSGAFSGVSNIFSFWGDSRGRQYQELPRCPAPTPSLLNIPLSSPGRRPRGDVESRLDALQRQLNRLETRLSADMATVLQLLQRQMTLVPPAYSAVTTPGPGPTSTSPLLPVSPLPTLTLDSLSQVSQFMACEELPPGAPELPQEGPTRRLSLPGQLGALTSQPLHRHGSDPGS

For the molecule `N=C(Nc1ccc2c(c1)CCN2C1CCNCC1)c1cccs1`, the half-maximal inhibitory concentration (IC50) is 1900 nM in data set [1]; 4500 nM in data set [2]; 32000 nM in data set [3]; above 100000 nM in [7]; 2200 nM in data set [8]; 2200 nM in data set [10]. For the same molecule, the IC50 in data set [11] amounted to 750 nM; in [13], 8600 nM. This molecule also gave an AUC in data set [4] of 95.2 ng·h/mL. Besides, the bioavailability in data set [5] is 91%. For the same molecule, in [6], the Vd turned out to be 330 L/kg. The time of peak concentration (Tmax) in data set [9] was found to be 2 h. In [12], the Activity is on record as 71%.
